# Measured values: ChEMBL document CHEMBL1157219, “Chalcones and other compounds from the exudates of Angelica keiskei and their cancer chemopreventive effects” (J Nat Prod, 2006)
# Key:
# [1] = tested on: Raji; assay: Inhibition of TPA-induced EBV-early antigen activation in human Raji cells at 1000 molar ratio relative to TPA; type: cell-based; set-up: scale not given: the % may be the effect or the level left; conditions: human gammaherpesvirus 4
# Method in brief: (§1)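 Raji cells incubated 48 h at 37 °C in medium with n-butyric acid (4 mM), TPA (32 pmol) and test compound at molar ratios to TPA (1000, 500, 100). Smears were stained for EBV-EA by indirect immunofluorescence. Induction is given as % of TPA-alone control (100%).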
# [2] = Scavenging activity against (+/-)-(E)-methyl-2-[(E)-hydroxyimino]-5-nitro-6-methoxy-3-hexemide-induced NO generation in human Chang liver cells; type: functional
# Method in brief: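 Human Chang liver cells (5 × 10^5/mL) were cultured in MEM Eagle medium for 3 days. Samples (350 nmol) were added 1 min before NOR 1 (350 nmol), then incubated 1 h in a CO2 incubator. Transformed cells were counted under light microscopy (×100, >250 cells). The inhibitory ratio is transformed % with NOR 1 alone divided by transformed % with NOR 1 plus sample, with NOR 1 taken as 1.0.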
# [3] = Inhibition of TPA-induced EBV-early antigen activation in human Raji cells; type: cell-based, human gammaherpesvirus 4; method in brief: as §1
# [4] = Cytotoxicity against human Raji cells assessed as cell viability at 1000 molar ratio; type: cell-based; conditions: read-out: Activity
# Method in brief: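 Raji cell viability was recorded as a percentage in the EBV-EA setup: 48 h at 37 °C with n-butyric acid (4 mM), TPA (32 pmol) and compound at 32 nmol (1000:1 molar ratio to TPA).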
# [5] = tested on: Raji; assay: Inhibition of TPA-induced EBV-early antigen activation in human Raji cells at 100 molar ratio relative to TPA; type: cell-based; set-up: scale not given: the % may be the effect or the level left; conditions: human gammaherpesvirus 4; method in brief: as §1
# [6] = tested on: Raji; assay: Inhibition of TPA-induced EBV-early antigen activation in human Raji cells at 500 molar ratio relative to TPA; type: cell-based; set-up: scale not given: the % may be the effect or the level left; conditions: human gammaherpesvirus 4; method in brief: as §1
# [7] = tested on: Raji; assay: Inhibition of TPA-induced EBV-early antigen activation in human Raji cells at 10 molar ratio relative to TPA; type: cell-based; set-up: scale not given: the % may be the effect or the level left; conditions: human gammaherpesvirus 4
# [8] = species on record: Mus musculus; assay: Inhibition of tumor promotion in mouse assessed as papilloma bearing mouse after 20 weeks; type: functional
# Method in brief: (§2)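 Two-stage mouse skin carcinogenesis using DMBA and TPA as promoter. Groups were 15 mice housed five per cage with water ad libitum. The percentage of papilloma-bearing mice was scored at 10 and 20 weeks of promotion in treated versus untreated groups.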
# [9] = species on record: Mus musculus; assay: Inhibition of tumor promotion in mouse assessed as papilloma bearing mouse after 10 weeks; type: functional; method in brief: as §2
Compound,IC50 [3] [molar ratio],Activity [1] [%],Ratio [2],viability at 1000 molar ratio [4] [%],Activity [5] [%],Activity [6] [%],Activity [7] [%],inhibition (INH) [8] [%],inhibition (INH) [9] [%]
COc1ccc(C(=O)/C=C/c2ccc(O)cc2)c2c1CCC(C)(C)O2 [DEOXYXANTHOANGELOL H],578,32.1,1.5,60,85.2,60.5,100,–,–
CC(C)=CCCC1(C)CCc2c(O)ccc(C(=O)/C=C/c3ccc(O)cc3)c2O1 (stereo not given),273,0,2.4,70,64.7,20.3,87.3,–,–
CC1(C)CCc2c(ccc(C(=O)/C=C/c3ccc(O)cc3)c2O)O1 [DORSMANNIN A],583,34.2,1.9,60,86,61.7,100,–,–
CC1(C)N([O])C(c2ccc(C(=O)O)cc2)=[N+]([O-])C1(C)C,–,–,8,–,–,–,–,–,–
C=C[C@@H](O)C#CC#C[C@@H](O)/C=C\CCCCCCCCOC(C)=O,511,18.7,1.2,60,81.4,53.1,100,–,–
COc1ccc(C(=O)CCc2ccc(O)cc2)c2c1CCC(C)(C)O2 [DEOXYDIHYDROXANTHOANGELOL H],563,27.4,1.6,60,81.6,56.7,100,–,–

# More lines, main results first:
IC50 [3] [molar ratio],Compound,Activity [1] [%],Ratio [2],viability at 1000 molar ratio [4] [%],Activity [5] [%],Activity [6] [%],Activity [7] [%],inhibition (INH) [8] [%],inhibition (INH) [9] [%]
230,COc1cc(O)c2c(c1CC=C(C)C)O[C@H](c1ccc(O)cc1)CC2=O [MUNDULEAFLAVANONE B],0,2.3,70,66.7,24.9,90.3,–,–
490,COc1c2occc2cc2ccc(=O)oc12 [METHOXSALEN],14.2,1.3,60,83.1,55.2,100,–,–
290,CC(C)=CCc1c(O)ccc2ccc(=O)oc12 [OSTHENOL],0,2,70,69.8,30.1,90.6,–,–
572,CC1(C)[C@@H](O[C@H]2O[C@H](C(=O)O)[C@@H](O)[C@H](O)[C@H]2O[C@@H]2O[C@H](C(=O)O)[C@@H](O)[C@H](O)[C@H]2O)CC[C@]2(C)[C@H]3C(=O)C=C4[C@@H]5C[C@@](C)(C(=O)O)CC[C@]5(C)CC[C@@]4(C)[C@]3(C)CC[C@@H]12 [GLYCYRRHIZIN],27.4,2.2,> 80,83.3,63.3,100,–,–
215,CC(C)=CCC/C(C)=C/Cc1c(O)cc(O)c2c1O[C@H](c1ccc(O)cc1)CC2=O [SOPHORAFLAVANONE A],0,2.1,70,56.4,18.5,89.3,–,–
482,CC1=C(/C=C/C(C)=C/C=C/C(C)=C/C(=O)O)C(C)(C)CCC1 [TRETINOIN],15.3,–,60,76.3,49.3,100,–,–
486,COc1c2ccoc2c(OC)c2oc(=O)ccc12 [ISOPIMPINELLIN],12.1,1.4,60,81.5,57.4,100,–,–
320,CC(C)=CCc1c(O)ccc(C(=O)/C=C/c2ccc(O)cc2)c1O [ISOBAVACHALCONE],0,2,60,63,26.3,98.4,80,20
264,CC(C)=CCCC(C)(O)CCc1c(O)ccc(C(=O)/C=C/c2ccc(O)cc2)c1O (stereo not given) [XANTHOANGELOL J],0,2.4,70,66.8,12.5,90.2,–,–
